Like-named read-outs stand apart in the source and are kept apart here. Ends that are not written are not given here. * marks the point of attachment. Biotin = O=C1N[C@H]2[C@H](CS[C@H]2CCCCC(=O)*)N1

Results on 5 molecules are retold here after article PMC2195664 (The Journal of Experimental Medicine, 1999).

Data set [1] deals with T1, mCD1 (Mus musculus, UniProt P11609). The format is binding. Particulars: competitor preincubated with protein in solution.
The subject of data set [2] is 3C3 mouse NK T cell hybridoma. In words: Competition for α-GalCer presentation by plate-bound hCD1d. The format is cell-based. Particulars: data not shown. In short, it runs like this:
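Gangliosides dissolved in PBS were added to soluble insect-cell-derived hCD1d before α-GalCer. The mixture was coated onto plates 2 h at 37°C and washed five times in PBS. 3C3 hybridoma cells (5 × 10⁴/well) were cultured 16 h, and IL-2 was measured by ELISA.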

Data set [3] relates to 3C3 mouse NK T cell hybridoma. In words: Competition for α-GalCer presentation by plate-bound mCD1 to 3C3 hybridoma. The format is cell-based. Particulars: 1 μg/well mCD1 preincubated with 25 ng/well α-GalCer.
Data set [4] concerns the target T2, hCD1d (Homo sapiens, UniProt P15813). The format is binding. Particulars: competitor preincubated with protein in solution.
Data set [5] deals with 3C3 mouse NK T cell hybridoma. Kind of data set: Antigen presentation by plate-bound mCD1 to 3C3 hybridoma, IL-2 release ELISA. Type of data set: cell-based. Particulars: 1 μg/well plate-bound mCD1 preincubated with 100 ng lipid. In short, it runs like this:
(§1)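 Soluble CD1d–β2m heterodimers came from stably cotransfected Drosophila SC2 cells induced 3 d with 0.7 mM CuSO₄, purified on Ni-NTA then Mono Q. Plates were coated 2 h at 37°C with 1 µg/well protein premixed with lipid in PBS. Controls were protein with DMSO (0.25–1% final) or lipid alone. After five PBS washes, 5 × 10⁴ 3C3 cells/well were added; IL-2 was measured by ELISA after 16 h.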
Background: ELISA stands for enzyme-linked immunosorbent assay.

The next data set has as its system N38-2C12 NK T hybridoma. Kind of data set: Stimulation of 2C12 hybridoma by plates coated with soluble CD1d, IL-2 release. Type of data set: cell-based, mouse. Particulars: 50 ng/well α-GalCer. In short, it runs like this: (§2)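 Plates were coated 2 h at 37°C with 1 µg/well soluble mCD1 or hCD1d (insect-cell-derived), either alone or premixed in PBS with 50 ng/well α-GalCer. After five PBS washes, 5 × 10⁴ hybridoma cells/well were added. IL-2 was quantified after 16 h by sandwich ELISA against a recombinant IL-2 standard (detection limit 0.1 U/ml). Representative of five experiments.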

A short description of data set [6]: Solubility in aqueous solution. Type of data set: physicochemical. Particulars: must be dissolved in DMSO-containing solutions.
The test system of data set [7] is 3C3 mouse NK T cell hybridoma. Type of data set: cell-based. Particulars: mCD1+ A20 cells pulsed with 100 ng/ml lipid; 16 h.
A further data set concerns DN3A4-1.2 NK T hybridoma. Kind of data set: Stimulation of 1.2 hybridoma by plates coated with soluble CD1d, IL-2 release. The format is cell-based, mouse. Particulars: 50 ng/well α-GalCer. In short, it runs like this:
as §2

Data set [8] has as its system 3C3 mouse NK T cell hybridoma. Kind of data set: Antigen presentation by plate-bound hCD1d to 3C3 hybridoma, IL-2 release ELISA. The format is cell-based. Particulars: 1 μg/well plate-bound hCD1d preincubated with 100 ng lipid. In short, it runs like this:
as §1

In data set [9] the target is T1, mCD1. Kind of data set: SPR. Type of data set: binding.
Another data set concerns mCD1-restricted CTLs. Particulars: cited from earlier work.
The target of data set [10] is T2, hCD1d. In words: SPR. The format is binding.
Data set [11] concerns Vα14+ mouse NK T cell hybridomas N38-2H4 and DN3A4-1.4. Kind of data set: Recognition of antigen on immobilized mCD1 by Vβ7. The format is cell-based. Particulars: data not shown.
The next data set deals with NK T cells. Particulars: cited from earlier work.
The target of data set [12] is T1, mCD1. Kind of data set: SPR competition: mCD1 binding to biotin-P99 chip. Particulars: mCD1 1.8–2 μM.
In data set [13] the target is T3, soluble mCD1–mβ2m heterodimer (mouse, UniProt P11609 22-305; P01887 21-119).
T3 sequence (looked up) 1: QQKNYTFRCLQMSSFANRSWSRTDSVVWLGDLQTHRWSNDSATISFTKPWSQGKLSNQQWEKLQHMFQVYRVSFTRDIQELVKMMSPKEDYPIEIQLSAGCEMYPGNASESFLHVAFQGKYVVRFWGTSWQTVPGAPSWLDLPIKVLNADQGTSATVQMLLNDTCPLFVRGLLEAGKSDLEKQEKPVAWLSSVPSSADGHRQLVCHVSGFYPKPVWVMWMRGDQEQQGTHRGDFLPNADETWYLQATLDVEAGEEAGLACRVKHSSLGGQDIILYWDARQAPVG
T3 sequence (looked up) 2: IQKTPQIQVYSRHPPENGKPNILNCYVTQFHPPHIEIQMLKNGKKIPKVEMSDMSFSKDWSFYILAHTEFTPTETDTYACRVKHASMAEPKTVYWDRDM
Kind of data set: SPR. (In general: Surface plasmon resonance follows binding to a sensor surface in real time, without labels.)

For GD1a, the “inhibition of mCD1 binding to biotin–α-GalCer or biotin–β-GalCer chip” value at mCD1 [1] is listed as “could inhibit”. Further, the “inhibition of α-GalCer presentation” value in data set [2] and in data set [3] was “could inhibit” each time. On hCD1d [4], the “inhibition of hCD1d binding to biotin–α-GalCer or biotin–β-GalCer chip” value is listed as “could inhibit”.
As to `CCCCCCCCCCCCCCCCCCCCCCCCCC(=O)N[C@@H](CO[C@H]1O[C@H](CO)[C@H](O)[C@H](O)[C@H]1O)[C@H](O)[C@H](O)CCCCCCCCCCCCCC` [α-GalCer, α-galactosyl ceramide], the “presentation to 3C3 hybridoma (IL-2 release)” value in data set [5] was “could both present”; in data set [7], “can present”; in data set [8], “could both present”. For the same molecule, the “effect on response to plate-bound CD1d” value in the data set with N38-2C12 NK T hybridoma and with DN3A4-1.2 NK T hybridoma was “can be enhanced” in each case. Further, the solubility result in data set [6] is listed as “much less soluble than the gangliosides”. Besides, the koff at mCD1 [9] (read-out: k off (fast)) turned out to be 0.1 s⁻¹; on mCD1 [9] (read-out: k off (slow)), 0.004 s⁻¹; on hCD1d [10] (read-out: k off (fast)) it was 0.08 s⁻¹; at hCD1d [10] (read-out: k off (slow)), 0.004 s⁻¹. For the same molecule, the “effect on ovalbumin peptide recognition” value in the data set on mCD1-restricted CTLs is given as “did not affect”. Besides, the “recognition when presented by immobilized mCD1” value in data set [11] is “could recognize”.
For the molecule YEHDFHHIREWGNHWKNCLAVM [P99], the “prevention of α-GalCer recognition by NK T cells” value in the data set with NK T cells is reported as “neither P99 nor an ovalbumin peptide could prevent”. Further, the “inhibition of mCD1 binding to biotin–α-GalCer or biotin–β-GalCer chip” value with mCD1 [1] is “does not affect”. For the same molecule, in the data set with mCD1 [12], the “inhibition of mCD1 binding to immobilized biotin-P99” value is “inhibited by increasing concentrations”.
For `CC(=O)N[C@H]1[C@H](O[C@H]2[C@@H](O)[C@@H](CO)O[C@@H](O[C@@H]([C@H](O)[C@@H](O)C=O)[C@H](O)CO)[C@@H]2O)O[C@H](CO[C@]2(C(=O)O)C[C@H](O)[C@@H](NC(C)=O)[C@H]([C@H](O)[C@H](O)CO)O2)[C@@H](O)[C@@H]1O[C@@H]1O[C@H](CO)[C@H](O)[C@H](O[C@]2(C(=O)O)C[C@H](O)[C@@H](NC(C)=O)[C@H]([C@H](O)[C@H](O)CO)O2)[C@H]1O` [disialyllacto-N-tetraose, α-Neu5Ac-[2→3]-β-Gal-[1→3]-(α-Neu5Ac-[2→6])-β-GlcNac-[1→3]-β-Gal-[1→4]-Glc], the “inhibition of α-GalCer presentation” value is “did not inhibit” in data set [3] and “has no effect” in data set [3] (listed as control hexasaccharide).
As to Biotin-YEHDFHHIREWGNHWKNCLAVM [NH2 terminus biotinylated P99 peptide], in data set [13], the koff was 0.005 to 0.008 s⁻¹.
